Data taken from ChEMBL document CHEMBL4480414, “Design and total synthesis of (-)-codonopsinine, (-)-codonopsine and codonopsinine analogues by O-(2-oxopyrrolidin-5-yl)trichloroacetimidate as amidoalkylating agent with improved antimicrobial activity via solid lipid nanoparticle formulations” (Bioorg Med Chem, 2019).
≈ marks a conversion by molar mass, not a printed value. Calls of active or inactive are those of the source. The rule behind the calls is not given here.

Key:
[1] = test system: Staphylococcus aureus; assay: Antimicrobial activity against Staphylococcus aureus ATCC 29213 measured after 18 hrs by broth microdilution method; format: functional; conditions: ATCC 29213, 18 h
In short: (§1)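 Broth microdilution in 96-well plates. Compound stock 10 mg/ml in DMSO, two-fold serial dilutions from final 1024 to 0.5 µg/ml in water plus double-strength nutrient broth. Inoculum from direct colony suspension in saline adjusted to 0.5 McFarland, final 5 × 10⁵ CFU per well, used within 15 min. Positive and negative control rows.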

[2] = Permeability of the compound in simulated dialysis membrane at pH 6.8 measured within 6 hrs using solid lipid nanoparticle formulation by Franz diffusion cell-based spectrophotometric method; format: ADME, cell membranes; conditions: artificial membrane, pH 6.8, 6 h
In short: (§2)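 SLNs made by hot emulsification-ultrasonication with Compritol as lipid and 3% Pluronic F68 aqueous phase. Homogenized at 10,000 rpm and 75 °C for 15 min, then probe-sonicated 10 min.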

[3] = test system: Candida albicans; assay: Antimicrobial activity against Candida albicans ATCC 10231 at 380 ug by Kirby-Bauer disk diffusion test; format: functional, organism-based
In short: (§3)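 Modified Kirby-Bauer disc diffusion on Muller-Hinton agar. Inhibition-zone diameter, disc diameter included, measured with a ruler from under the plate and recorded in mm.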

[4] = test system: Candida albicans; assay: Antimicrobial activity against Candida albicans ATCC 10231 measured after 18 hrs by broth microdilution method; format: functional; conditions: ATCC 10231, 18 h; in short: as §1
[5] = Dissolution of the compound in phosphate buffer at pH 6.8 measured over 12 hrs using solid lipid nanoparticle formulation by dialysis bag diffusion method; format: physicochemical; conditions: artificial membrane, pH 6.8, 12 h; in short: as §2
[6] = test system: Acinetobacter baumannii; assay: Antimicrobial activity against clinical isolate of Acinetobacter baumannii measured after 18 hrs using solid lipid nanoparticle formulation by broth microdilution method; format: functional; in short: as §1
[7] = test system: Escherichia coli; assay: Antimicrobial activity against Escherichia coli ATCC 25922 measured after 18 hrs by broth microdilution method; format: functional; conditions: ATCC 25922, 18 h; in short: as §1
[8] = test system: Klebsiella pneumoniae; assay: Antimicrobial activity against Klebsiella pneumoniae ATCC 700603 measured after 18 hrs by broth microdilution method; format: functional; conditions: Klebsiella pneumoniae, 700603, 18 h; in short: as §1
[9] = test system: Klebsiella pneumoniae; assay: Antimicrobial activity against Klebsiella pneumoniae ATCC 700603 measured after 18 hrs using solid lipid nanoparticle formulation by broth microdilution method; format: functional; conditions: Klebsiella pneumoniae, 700603, 18 h; in short: as §1
[10] = test system: Proteus mirabilis; assay: Antimicrobial activity against Proteus mirabilis ATCC 14153 measured after 18 hrs by broth microdilution method; format: functional; conditions: ATCC 14153, 18 h; in short: as §1
[11] = Dissolution of the compound in phosphate buffer at pH 6.8 measured within 2 hrs by dialysis bag diffusion method; format: physicochemical; conditions: artificial membrane, pH 6.8, 2 h
In short: (§4)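 Formula or compound suspension (3 ml) in 12 kDa MWCO dialysis bags, in 500 ml enzyme-free phosphate buffer pH 6.8, 37 °C, 50 rpm. 5 ml samples taken with replacement over 12 h. Cumulative % release determined by UV absorbance against a calibration curve.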

[12] = test system: Staphylococcus aureus; assay: Antimicrobial activity against Staphylococcus aureus ATCC 29213 assessed as diameter of inhibition zone at 380 ug by Kirby-Bauer disk diffusion test; format: functional; in short: as §3
[13] = test system: Pseudomonas aeruginosa; assay: Antimicrobial activity against Pseudomonas aeruginosa ATCC 27853 measured after 18 hrs using solid lipid nanoparticle formulation by broth microdilution method; format: functional; conditions: ATCC 27853, 18 h; in short: as §1
[14] = test system: Candida albicans; assay: Antimicrobial activity against Candida albicans ATCC 10231 measured after 18 hrs using solid lipid nanoparticle formulation by broth microdilution method; format: functional; conditions: ATCC 10231, 18 h; in short: as §1
[15] = test system: Pseudomonas aeruginosa; assay: Antimicrobial activity against Pseudomonas aeruginosa ATCC 27853 measured after 18 hrs by broth microdilution method; format: functional; conditions: ATCC 27853, 18 h; in short: as §1
[16] = test system: Proteus mirabilis; assay: Antimicrobial activity against Proteus mirabilis ATCC 14153 measured after 18 hrs using solid lipid nanoparticle formulation by broth microdilution method; format: functional; conditions: ATCC 14153, 18 h; in short: as §1
[17] = test system: Escherichia coli; assay: Antimicrobial activity against Escherichia coli ATCC 25922 measured after 18 hrs using solid lipid nanoparticle formulation by broth microdilution method; format: functional; conditions: ATCC 25922, 18 h; in short: as §1
[18] = test system: Staphylococcus aureus; assay: Antimicrobial activity against Staphylococcus aureus ATCC 29213 measured after 18 hrs using solid lipid nanoparticle formulation by broth microdilution method; format: functional; conditions: ATCC 29213, 18 h; in short: as §1
[19] = Permeability of the compound in simulated dialysis membrane at pH 6.8 measured within 6 hrs by Franz diffusion cell-based spectrophotometric method; format: ADME, cell membranes; conditions: artificial membrane, pH 6.8, 6 h
In short: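 Franz cell with dialysis membrane. 1 ml of SLN formula or compound suspension in the donor chamber; receptor holds phosphate buffer pH 6.8 at 37 °C, magnetically stirred. Receptor sampled with replacement over 6 h; concentration by UV absorbance against a calibration curve.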

[20] = test system: Acinetobacter baumannii; assay: Antimicrobial activity against clinical isolate of Acinetobacter baumannii measured after 18 hrs by broth microdilution method; format: functional; in short: as §1
[21] = Dissolution of the compound in phosphate buffer at pH 6.8 measured after 2 hrs by dialysis bag diffusion method; format: physicochemical; conditions: artificial membrane, pH 6.8, 2 h; in short: as §4

COCc1ccc([C@@H]2[C@@H](O)[C@H](O)[C@@H](C)N2C)cc1
MIC [1]: 2 µg/mL (≈ 7.96 µM) | permeability [2]: 100% | Activity [3]: inactive | MIC [4]: > 1020 µg/mL | Activity [5]: 92.1% | MIC [6]: > 1020 µg/mL | MIC [7]: 8 µg/mL (≈ 31.8 µM) | MIC [8]: 256 µg/mL (≈ 1020 µM) | MIC [9]: 512 µg/mL (≈ 2040 µM) | MIC [10]: 16 µg/mL (≈ 63.7 µM) | Activity [11]: 91.8% | growth inhibition (GI) [12]: Active | MIC [13]: > 1020 µg/mL | MIC [14]: > 1020 µg/mL | MIC [15]: > 1020 µg/mL | MIC [16]: 8 µg/mL (≈ 31.8 µM) | MIC [17]: 8 µg/mL (≈ 31.8 µM) | MIC [18]: 2 µg/mL (≈ 7.96 µM) | permeability [19]: 62.7% | MIC [20]: > 1020 µg/mL

COc1ccc([C@@H]2[C@@H](O)[C@H](O)[C@@H](C)N2C)cc1OC
MIC [1]: 32 µg/mL (≈ 120 µM) | permeability [2]: 100% | Activity [3]: inactive | MIC [4]: > 1020 µg/mL | Activity [5]: 93.2% | MIC [6]: > 1020 µg/mL | MIC [7]: 64 µg/mL (≈ 239 µM) | MIC [8]: > 1020 µg/mL | MIC [9]: > 1020 µg/mL | MIC [10]: > 1020 µg/mL | Activity [11]: 87.8% | growth inhibition (GI) [12]: Active | MIC [13]: > 1020 µg/mL | MIC [14]: > 1020 µg/mL | MIC [15]: > 1020 µg/mL | MIC [16]: > 1020 µg/mL | MIC [17]: 256 µg/mL (≈ 958 µM) | MIC [18]: 32 µg/mL (≈ 120 µM) | permeability [19]: 67.2% | MIC [20]: > 1020 µg/mL

COc1cc([C@@H]2[C@@H](O)[C@H](O)[C@@H](C)N2C)c(F)c(C)c1OC
MIC [1]: 4 µg/mL (≈ 13.4 µM) | permeability [2]: 100% | Activity [21]: 78.2% | Activity [3]: inactive | MIC [4]: > 1020 µg/mL | Activity [5]: 92.2% | MIC [6]: 256 µg/mL (≈ 855 µM) | MIC [7]: 64 µg/mL (≈ 214 µM) | MIC [8]: 512 µg/mL (≈ 1710 µM) | MIC [9]: > 1020 µg/mL | MIC [10]: 1020 µg/mL (≈ 3420 µM) | growth inhibition (GI) [12]: Active | MIC [13]: > 1020 µg/mL | MIC [14]: > 1020 µg/mL | MIC [15]: 1020 µg/mL (≈ 3420 µM) | MIC [16]: 128 µg/mL (≈ 428 µM) | MIC [17]: 16 µg/mL (≈ 53.5 µM) | MIC [18]: 4 µg/mL (≈ 13.4 µM) | permeability [19]: 72.9% | MIC [20]: 512 µg/mL (≈ 1710 µM)
